{
  "source": "ChEMBL document CHEMBL3997766",
  "about": "“Synthesis and pre-clinical studies of new amino-acid ester thiazolide prodrugs” (Eur J Med Chem, 2017)",
  "key": {"[1]": {"tested_on": "Rattus norvegicus", "test": "AUC (0 to t) in male Sprague-Dawley rat assessed as Tizoxanide-glucuronide level in plasma at 6 mg/kg, iv administered as single dose", "assay_type": "ADME, organism-based", "conditions": "in vivo", "outline": "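Plasma tizoxanide and tizoxanide glucuronide were measured and PK parameters derived. AUCs were dose-corrected to 30 mg/kg for bioavailability.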"}, "[2]": {"tested_on": "Plasma", "test": "Drug metabolism in Sprague-Dawley rat assessed as Tizoxanide in plasma at 28 mg/kg, po measured at 0.083 hrs post dose", "assay_type": "ADME, organism-based", "conditions": "in vivo"}, "[3]": {"tested_on": "Rattus norvegicus", "test": "Neurotoxicity in Sprague-Dawley rat assessed as labored breathing at 1000 mg/kg administered as single dose via oral gavage after 4 to 24 hrs", "assay_type": "toxicity, organism-based", "conditions": "in vivo", "outline": "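Three groups of 10 rats (5M/5F) received a single dose by oral gavage of 100, 300 or 1000 mg/kg, and an untreated group served as control. Clinical signs of CNS effects were recorded at 4 and 24 h after treatment.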"}, "[4]": {"tested_on": "Canis familiaris", "test": "Toxicity in Beagle dog at 5 to 75 mg/kg, po administered as gelatin capsule qd for 28 consecutive days", "assay_type": "organism-based, Canis lupus familiaris", "conditions": "in vivo"}, "[5]": {"tested_on": "Rattus norvegicus", "test": "Cmax in Sprague-Dawley rat assessed as tizoxanide-glucuronide level in plasma at 30 mg/kg, po administered as single dose", "assay_type": "ADME, organism-based", "parameters": "dose 30 mg/kg, route oral", "conditions": "in vivo", "outline": "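Rats in groups of three received one compound as a single oral dose (30 mg/kg) or a single intravenous injection (6 mg/kg), with four compounds studied separately. Serial blood samples were drawn at 5, 10, 15 and 30 min and at 1, 2, 4, 8, 23 and 24 h post-dose. Plasma parent drug and metabolites were quantified and PK parameters were derived.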"}, "[6]": {"tested_on": "Rattus norvegicus", "test": "Toxicity in Sprague-Dawley rat assessed as effect on food consumption at 10 to 75 mg/kg administered as oral gavage qd for 28 consecutive days measured once per week during compound dosing", "assay_type": "organism-based", "conditions": "in vivo", "outline": "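Sub-acute study in Sprague-Dawley rats: 10, 30 or 75 mg/kg given orally once a day for 28 consecutive days as a yellow suspension. There were 4 groups of up to 30 rats each (15M/15F), including a control. Body weight, clinical observations and terminal findings were assessed.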"}, "[7]": {"tested_on": "Rattus norvegicus", "test": "Toxicity in Sprague-Dawley rat assessed as hemorrhage in duodenum at 75 mg/kg administered as oral gavage qd for 28 consecutive days measured on day 29 by microscopic method", "assay_type": "organism-based", "conditions": "in vivo", "outline": "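Sub-acute study in Sprague-Dawley rats dosed orally with a suspension at 10, 30 and 75 mg/kg once daily for 28 consecutive days. Four groups of up to 30 rats each (15M/15F).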"}, "[8]": {"tested_on": "Canis familiaris", "test": "Toxicity in Beagle dog assessed as decrease in cholesterol level at 25 mg/kg, po administered as gelatin capsule once daily for 28 days followed by two weeks of recovery period", "assay_type": "organism-based, Canis lupus familiaris", "conditions": "in vivo, 672 h", "outline": "(§1)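 Sub-acute study in Beagle dogs dosed orally by gelatin capsule at 5, 15 and 25 mg/kg once a day for 28 consecutive days.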"}, "[9]": {"tested_on": "Canis familiaris", "test": "Toxicity in Beagle dog up to 25 mg/kg, po administered as gelatin capsule once daily for 28 days measured on day 29 followed by two weeks of recovery period", "assay_type": "organism-based, Canis lupus familiaris", "conditions": "in vivo, 672 h", "outline": "as §1"}},
  "data": [
    {"smiles": "CC(C)(C)[C@H](N)C(=O)Oc1ccccc1C(=O)Nc1ncc([N+](=O)[O-])s1.Cl", "values": [
      {"measurement": "AUCt", "setting": "[1]", "result": 13600, "unit": "ng·h/mL"},
      {"measurement": "Drug metabolism", "setting": "[2]", "result": "Metabolite_Detected"},
      {"measurement": "Activity", "setting": "[3]", "result": "Toxic"},
      {"measurement": "Activity", "setting": "[4]", "result": "Non-Toxic"},
      {"measurement": "Cmax", "setting": "[5]", "result": 18600, "unit": "ng/mL"},
      {"measurement": "Activity", "setting": "[6]", "result": "Non-Toxic"},
      {"measurement": "Activity", "setting": "[7]", "result": "Toxic"},
      {"measurement": "Activity", "setting": "[8]", "result": "Non-Toxic"},
      {"measurement": "Activity", "setting": "[9]", "result": "Non-Toxic"}
    ]}
  ]
}
